Assay results: ChEMBL document CHEMBL1137633, “2,N6-disubstituted adenosine analogs with antitrypanosomal and antimalarial activities” (Antimicrob Agents Chemother, 2007)
pEC50, pIC50, pKi: −log10 of the molar value. Active and inactive are the calls of the source. No cut-off for these calls is given here.

Tests used:
[1] = tested on: Trypanosoma brucei rhodesiense; test: Trypanocidal activity against Trypanosoma brucei rhodesiense STIB 900 […] by reporter dye assay; format: functional, organism-based
Plasmodium falciparum = test: Antiplasmodial activity against chloroquine and pyrimethamine-resistant Plasmodium falciparum K1 […] by reporter dye assay; format: functional, organism-based
L6 = test: Cytotoxicity against rat L6 cells; format: cell-based
[2] = Cytotoxicity against HEK293T cells after 16 hrs by alamar blue staining; format: cell-based; conditions: Homo sapiens, HEK-293T
How it was run: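 HEK 293T cells were seeded at 3×10^4/well in DMEM with 10% newborn bovine serum, 2 mM L-glutamax and 1% penicillin-streptomycin, and left to adhere for 3 h at 37°C under 5% CO2. Medium with serial drug dilutions (500 to 0.24 μM in the added medium) was then given for 16 h. Resazurin followed for a further 24 h, read by fluorescence (ex 530/em 590 nm). IC50 values came from ≥3 independent experiments.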

[3] = tested on: Trypanosoma brucei brucei; test: Inhibition of Trypanosoma brucei brucei 427 P1 transporter-mediated [3H]adenosine uptake by fluid scintillation counting in presence of 100 uM adenine
[4] = Inhibition of Trypanosoma brucei brucei 427 P2 transporter-mediated [3H]adenosine uptake by fluid scintillation counting in presence of 100 uM inosine
[5] = tested on: Trypanosoma brucei brucei; test: Trypanostatic activity against Trypanosoma brucei brucei s427 by alamar blue fluorescent dye assay; format: functional; conditions: read-out: ED50 (the source's name)
[6] = tested on: Trypanosoma brucei brucei; test: Trypanocidal activity against Trypanosoma brucei brucei s427 by alamar blue fluorescent dye assay; format: functional; conditions: read-out: ED50 (the source's name)
Leishmania major [7] = test: Leishmanistatic activity against Leishmania major promastigotes by alamar blue fluorescent dye assay; format: functional; conditions: read-out: ED50 (the source's name)
Leishmania major [8] = test: Leishmanicidal activity against Leishmania major promastigotes by alamar blue fluorescent dye assay; format: functional; conditions: read-out: ED50 (the source's name)
Leishmania mexicana = test: Antiprotozoal activity against axenic Leishmania mexicana amastigotes by alamar blue fluorescent dye assay; format: functional, organism-based
Trypanosoma cruzi = test: Trypanocidal activity against Trypanosoma cruzi Tulahuen C4 trypomastigotes infected in mouse macrophage by reporter dye assay; format: functional, organism-based
Leishmania donovani = test: Antileishmanial activity against Leishmania donovani MHOMET-67/L82 amastigotes infected in mouse macrophage by reporter dye assay; format: functional, organism-based
Leishmania major [9] = test: Biphasic antileishmanial activity against Leishmania major promastigotes by alamar blue fluorescent dye assay; format: functional, organism-based
[10] = tested on: Trypanosoma brucei brucei; test: Biphasic antitrypanosomal activity against Trypanosoma brucei brucei s427 by alamar blue fluorescent dye assay; format: functional, organism-based

Row | SMILES | pIC50 [1] | pIC50 (Plasmodium falciparum) | pIC50 [2] | pIC50 (Trypanosoma cruzi) | pIC50 (Leishmania donovani) | other results
1 | OC[C@H]1O[C@@H](n2cnc3c(NC4CCCC4)nc(NC4CCCC4)nc32)[C@H](O)[C@@H]1O | 6.40 | < 5.00 | < 3.30 | – | – | pIC50 (L6): 4.01; inhibition [3]: inactive; pKi [4]: 4.70; pEC50 [5]: 6.78; pEC50 [6]: 4.80; pEC50 (Leishmania major [7]): 8.00; pEC50 (Leishmania major [8]): 5.04; pIC50 (Leishmania mexicana): 5.05
2 | OC[C@H]1O[C@@H](n2cnc3c(N4CCCCC4)nc(N4CCCCC4)nc32)[C@H](O)[C@@H]1O | 4.06 | < 5.00 | – | – | – | –
3 | OC[C@H]1O[C@@H](n2cnc3c(NCCC(c4ccccc4)c4ccccc4)nc(NCCc4cnc[nH]4)nc32)[C@H](O)[C@@H]1O | 4.15 | 5.09 | – | > 4.52 | > 4.52 | –
4 | OC[C@H]1O[C@@H](n2cnc3c(NC4CCCCCC4)nc(NC4CCCC4)nc32)[C@H](O)[C@@H]1O | 6.15 | 5.05 | < 3.30 | – | – | –
5 | OC[C@H]1O[C@@H](n2cnc3c(NCc4cccc(I)c4)nc(NC4CCCC4)nc32)[C@H](O)[C@@H]1O | 5.26 | < 5.00 | – | > 4.52 | > 4.52 | pIC50 (L6): 4.29
6 | OC[C@H]1O[C@@H](n2cnc3c(NC4CC4)nc(NC4CC4)nc32)[C@H](O)[C@@H]1O | 3.76 | < 5.00 | – | – | – | –
7 | CCN(CC)CCCC(C)Nc1ccnc2cc(Cl)ccc12 (stereo unspecified) [CHLOROQUINE] | – | – | – | > 4.52 | > 4.52 | –
8 | OC[C@H]1O[C@@H](n2cnc3c(NC4CCCC4)nc(NC4CCCCC4)nc32)[C@H](O)[C@@H]1O | 6.31 | 5.04 | 3.64 | – | – | –
9 | OC[C@H]1O[C@@H](n2cnc3c(NCCC(c4ccccc4)c4ccccc4)nc(NCc4cccc5ccccc45)nc32)[C@H](O)[C@@H]1O | 4.76 | 5.81 | – | – | – | –
10 | N=C(N)c1ccc(OCCCCCOc2ccc(C(=N)N)cc2)cc1 [PENTAMIDINE] | – | – | – | – | – | pIC50 (Leishmania major [9]): 5.45
11 | OC[C@H]1O[C@@H](n2cnc3c(NCc4cccc5ccccc45)nc(NCCC(c4ccccc4)c4ccccc4)nc32)[C@H](O)[C@@H]1O | 4.62 | 5.75 | – | – | – | –
12 | OC[C@H]1O[C@@H](n2cnc3c(NC4CCCC4)nc(NCCOCc4ccccc4)nc32)[C@H](O)[C@@H]1O | 5.38 | < 5.00 | – | > 4.52 | > 4.52 | pIC50 (L6): 4.10
13 | OC[C@H]1O[C@@H](n2cnc3c(Nc4ccccc4)nc(NCCc4cnc[nH]4)nc32)[C@H](O)[C@@H]1O | 4.12 | < 5.00 | – | > 4.52 | > 4.52 | –
14 | OC[C@H]1O[C@@H](n2cnc3c(NC4CCCC4)nc(NC4CCCCCC4)nc32)[C@H](O)[C@@H]1O | 5.51 | 5.17 | 3.78 | – | – | –
15 | OC[C@H]1O[C@@H](n2cnc3c(NC45CC6CC(CC(C6)C4)C5)nc(N4CCCC4)nc32)[C@H](O)[C@@H]1O | 4.47 | 5.21 | – | – | – | –
16 | CCCCNc1nc(NC2CCCC2)nc2c1ncn2[C@@H]1O[C@H](CO)[C@@H](O)[C@H]1O | 6.19 | < 5.00 | < 3.30 | – | – | inhibition [3]: inactive; pKi [4]: 5.05
17 | OC[C@H]1O[C@@H](n2cnc3c(NC4CC4)nc(NC4CCCC4)nc32)[C@H](O)[C@@H]1O | 5.74 | < 5.00 | < 3.30 | – | – | –
18 | OC[C@H]1O[C@@H](n2cnc3c(NC4CCCCC4)nc(NC4CCCC4)nc32)[C@H](O)[C@@H]1O | 6.15 | < 5.00 | < 3.30 | – | – | –
19 | OC[C@H]1O[C@@H](n2cnc3c(N4CCCCC4)nc(NC4CCCC4)nc32)[C@H](O)[C@@H]1O | 4.95 | < 5.00 | – | – | – | –
20 | N=C(N)c1ccc(/N=N/Nc2ccc(C(=N)N)cc2)cc1 [DIMINAZENE] | – | – | – | – | – | pIC50 [10]: 6.97
21 | OC(c1cc(C(F)(F)F)nc2c(C(F)(F)F)cccc12)C1CCCCN1 (stereo unspecified) [MEFLOQUINE] | – | – | – | > 4.52 | > 4.52 | pIC50 (L6): 5.32
22 | OC[C@H]1O[C@@H](n2cnc3c(NCc4cccc(I)c4)nc(NCCC4CNc5ccccc54)nc32)[C@H](O)[C@@H]1O (stereo partly specified) | 4.70 | < 5.00 | – | > 4.52 | > 4.52 | –
23 | OC[C@H]1O[C@@H](n2cnc3c(NCCC(c4ccccc4)c4ccccc4)nc(NCCC4CNc5ccccc54)nc32)[C@H](O)[C@@H]1O (stereo partly specified) | 4.60 | 5.74 | – | > 4.52 | > 4.52 | –
